Calls of active or inactive are those of the source. No cut-off for these calls is given here.
Assays:
Estrogen receptor beta [1] = target: T1, Estrogen receptor beta (Homo sapiens, UniProt Q92731); experiment: Binding affinity to human ERbeta LBD expressed in Escherichia coli BL21(DE3) after 2 hrs by fluorescence tracer coumestrol based competitive fluorometric binding assay relative to 17beta-estradiol
Estrogen receptor [2] = target: T2, Estrogen receptor (Homo sapiens, UniProt P03372); experiment: Antagonist activity at ERalpha (unknown origin) expressed in HEK293T cells assessed as inhibition of 17beta-estradiol stimulated transcriptional activity after 24 hrs by dual luciferase reporter gene assay; format: cell-based
T2 sequence (P03372 whole entry): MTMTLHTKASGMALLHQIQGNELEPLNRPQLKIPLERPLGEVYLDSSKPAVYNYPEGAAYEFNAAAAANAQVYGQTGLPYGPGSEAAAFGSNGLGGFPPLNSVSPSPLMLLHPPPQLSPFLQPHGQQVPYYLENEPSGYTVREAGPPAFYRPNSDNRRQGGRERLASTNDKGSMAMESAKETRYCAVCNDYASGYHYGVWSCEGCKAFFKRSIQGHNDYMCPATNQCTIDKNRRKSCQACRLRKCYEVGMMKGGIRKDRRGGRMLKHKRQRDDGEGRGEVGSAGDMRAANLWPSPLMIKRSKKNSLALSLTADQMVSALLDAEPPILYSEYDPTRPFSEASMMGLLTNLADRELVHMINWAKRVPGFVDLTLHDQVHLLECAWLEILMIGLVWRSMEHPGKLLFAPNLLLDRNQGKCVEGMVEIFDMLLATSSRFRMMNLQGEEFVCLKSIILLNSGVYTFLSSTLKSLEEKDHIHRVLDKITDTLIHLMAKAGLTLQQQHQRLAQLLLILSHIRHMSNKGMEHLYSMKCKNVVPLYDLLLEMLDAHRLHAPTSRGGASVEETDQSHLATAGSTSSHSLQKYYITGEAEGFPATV

MCF7 [3] = experiment: Antiproliferative activity against human MCF7 cells after 72 hrs by MTT assay; format: functional, cell-based; settings: MCF7, 72 h
How it was run: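 MCF-7 (ATCC), kept in DMEM with 10% FBS, were treated in triplicate for 72 h. IC50 is the average of at least three independent experiments ± SD.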

Homo sapiens = organism: Homo sapiens; experiment: Ratio of relative binding affinity for human ERalpha LBD to relative binding affinity to human ERbeta LBD
Estrogen receptor beta [4] = target: T1, Estrogen receptor beta; experiment: Antagonist activity at ERbeta (unknown origin) expressed in HEK293T cells assessed as inhibition of 17beta-estradiol stimulated transcriptional activity after 24 hrs by dual luciferase reporter gene assay relative to 17beta-estradiol; format: cell-based
How it was run: (§1)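 ERβ expression vector (100 ng) plus 300 ng 3×ERE-luciferase reporter, calcium phosphate transfection into HEK293T cells plated in phenol red-free DMEM with 10% FBS. Next day, treated in triplicate with increasing doses (up to 10–5 M). For antagonist mode, 10 nM estradiol was co-added. Luciferase read 24 h later.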

Estrogen receptor [5] = target: T2, Estrogen receptor; experiment: Agonist activity at ERalpha (unknown origin) expressed in HEK293T cells assessed as transcriptional activity after 24 hrs by dual luciferase reporter gene assay; format: cell-based
Estrogen receptor beta [6] = target: T1, Estrogen receptor beta; experiment: Antagonist activity at ERbeta (unknown origin) expressed in HEK293T cells assessed as inhibition of 17beta-estradiol stimulated transcriptional activity after 24 hrs by dual luciferase reporter gene assay; format: cell-based
How it was run: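 HEK293T cells kept in DMEM with 10% FBS, plated in phenol red-free DMEM/10% FBS. Calcium phosphate co-transfection with 300 ng 3×ERE-luciferase reporter and 100 ng ERβ expression vector. Next day, cells stimulated with 10 nM estradiol plus increasing compound doses (up to 10–5 M), in triplicate. Luciferase read after 24 h.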

[7] = target: T3, Estrogen receptor (Homo sapiens) (UniProt P03372); experiment: Binding affinity to human ERalpha LBD expressed in Escherichia coli BL21(DE3) after 2 hrs by fluorescence tracer coumestrol based competitive fluorometric binding assay relative to 17beta-estradiol
T3 sequence (whole entry): T2 sequence (P03372 whole entry)

Estrogen receptor beta [8] = target: T1, Estrogen receptor beta; experiment: Agonist activity at ERbeta (unknown origin) expressed in HEK293T cells assessed as transcriptional activity after 24 hrs by dual luciferase reporter gene assay; format: cell-based; how it was run: as §1
Estrogen receptor beta [9] = target: T1, Estrogen receptor beta; experiment: Agonist activity at ERbeta (unknown origin) expressed in HEK293T cells assessed as transcriptional activity after 24 hrs by dual luciferase reporter gene assay relative to 17beta-estradiol; format: cell-based; how it was run: as §1
MCF7 [10] = experiment: Antiproliferative activity against human MCF7 cells at 50 uM after 5 days in presence of 10 nM 17beta-estradiol by MTT assay; format: functional, cell-based
How it was run: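 MCF-7 cells were given 50 μM compound with or without 10 nM E2 and cultured 5 days. Viability was expressed relative to untreated cells set at 100%. Mean of three separate experiments ± range.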

T1 sequence (Q92731 whole entry, the tested form may be a part): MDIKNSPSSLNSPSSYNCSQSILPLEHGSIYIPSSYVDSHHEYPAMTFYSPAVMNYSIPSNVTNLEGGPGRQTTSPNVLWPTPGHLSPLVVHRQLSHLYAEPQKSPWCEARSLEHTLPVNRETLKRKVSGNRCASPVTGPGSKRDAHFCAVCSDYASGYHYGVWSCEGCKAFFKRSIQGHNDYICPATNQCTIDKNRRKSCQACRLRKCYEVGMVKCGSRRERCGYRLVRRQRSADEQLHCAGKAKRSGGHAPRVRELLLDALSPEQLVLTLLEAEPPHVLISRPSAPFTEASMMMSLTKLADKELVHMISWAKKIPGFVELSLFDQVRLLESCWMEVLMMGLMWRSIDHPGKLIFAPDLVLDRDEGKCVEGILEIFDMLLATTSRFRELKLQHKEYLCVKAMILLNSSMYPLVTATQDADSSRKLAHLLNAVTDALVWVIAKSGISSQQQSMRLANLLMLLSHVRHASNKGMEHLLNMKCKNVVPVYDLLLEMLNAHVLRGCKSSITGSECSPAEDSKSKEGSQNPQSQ

Row | SMILES | RBA (Estrogen receptor beta [1]) [%] | IC50 (Estrogen receptor [2]) [nM] | IC50 (MCF7 [3]) [nM] | Ratio (Homo sapiens) | Efficacy (Estrogen receptor beta [4]) [%] | EC50 (Estrogen receptor [5]) [nM] | IC50 (Estrogen receptor beta [6]) [nM] | RBA [7] [%] | EC50 (Estrogen receptor beta [8]) [nM] | Efficacy (Estrogen receptor beta [9]) [%] | Activity (MCF7 [10])
1 | Cc1cc(O)ccc1-c1ccc(-c2ccc(OCCN3CCCCC3)cc2C)[se]1 | 0.62 | 41 | 25300 | < 0.1 | 78.3 | 2370 | 1240 | < 0.1 | – | – | –
2 | Cc1cc(O)ccc1-c1ccc(-c2ccc(OCCN3CCCC3)cc2C)[se]1 | 0.58 | 874 | 53800 | 3.37 | 4.6 | – | 146 | 1.96 | 240 | 72.3 | –
3 | Cc1cc(O)ccc1-c1c[se]cc1-c1ccc(OCCN2CCCC2)cc1C | 0.46 | 179 | 16600 | 3.6 | 66.7 | – | 43 | 1.65 | – | – | –
4 | Cc1cc(-c2c[se]cc2-c2ccc(OCCN3CCCCC3)c(C)c2)ccc1O | < 0.1 | – | > 100000 | – | 30.3 | 721 | 415 | < 0.1 | – | – | –
5 | Oc1ccc(-c2ccc(-c3ccc(OCCN4CCCCC4)cc3Cl)[se]2)c(Cl)c1 | < 0.1 | – | > 100000 | – | 24.9 | 911 | 2960 | < 0.1 | – | – | –
6 | Cc1cc(O)ccc1-c1c[se]cc1-c1ccc(O)cc1C | 6.7 | – | – | – | – | – | – | 0.27 | – | – | –
7 | Oc1ccc(-c2c[se]cc2-c2ccc(OCCN3CCCC3)cc2)cc1 | 5.92 | – | > 100000 | 0.35 | 46.7 | 1000 | 102 | 2.06 | – | – | –
8 | Oc1ccc(-c2c[se]cc2-c2ccc(OCCN3CCCC3)cc2Cl)c(Cl)c1 | 23.3 | 769 | 10900 | < 0.1 | 68.1 | – | 1160 | < 0.1 | – | – | –
9 | Oc1ccc(-c2c[se]cc2-c2ccc(OCCN3CCCCC3)cc2)cc1 | 2.35 | 1590 | 8130 | 3.3 | 22.8 | – | 451 | 7.58 | 1150 | 53.5 | inactive
10 | Oc1ccc(-c2c[se]cc2-c2ccc(OCCN3CCCCC3)c(F)c2)cc1F | 15.3 | 69 | 15600 | 0.32 | 45 | – | 540 | 4.82 | – | – | –
11 | Oc1ccc(-c2ccc(-c3ccc(OCCN4CCCCC4)cc3F)[se]2)c(F)c1 | 0.63 | – | > 100000 | 10.9 | 75.4 | 204 | 1940 | 6.89 | – | – | –
12 | Oc1ccc(-c2ccc(-c3ccc(OCCN4CCCC4)cc3F)[se]2)c(F)c1 | < 0.1 | – | > 100000 | > 10 | 92.1 | 136 | 1120 | 0.76 | – | – | –
13 | Oc1ccc(-c2ccc(-c3ccc(O)cc3F)[se]2)c(F)c1 | 24.3 | – | – | – | – | – | – | 5.9 | – | – | –
14 | Oc1ccc(-c2ccc(-c3ccc(OCCN4CCCC4)cc3)[se]2)cc1 | 1.02 | 1210 | 5770 | 12.2 | 83.9 | 219 | 1270 | 12.4 | – | – | inactive
15 | Oc1ccc(-c2ccc(-c3ccc(OCCN4CCCC4)cc3Cl)[se]2)c(Cl)c1 | 23.6 | 415 | 7810 | 0.19 | 49.4 | – | 299 | 4.59 | – | – | –
16 | Oc1ccc(-c2ccc(-c3ccc(O)cc3Cl)[se]2)c(Cl)c1 | 12.7 | – | – | 0.48 | – | – | – | 6.11 | – | – | –
17 | Cc1cc(-c2c[se]cc2-c2ccc(OCCN3CCCC3)c(C)c2)ccc1O | 5.92 | 836 | 12800 | 0.34 | 34.1 | 116 | 5 | 2.03 | – | 20.8 | –
18 | Oc1ccc(-c2ccc(-c3ccc(O)cc3)[se]2)cc1 | 2.87 | – | – | – | – | – | – | 0.61 | – | – | –
19 | Cc1cc(-c2c[se]cc2-c2ccc(O)c(C)c2)ccc1O | 0.62 | – | – | – | – | – | – | 0.71 | – | – | –
20 | Oc1ccc(-c2c[se]cc2-c2ccc(O)cc2)cc1 | 2.01 | – | – | – | – | – | – | 0.32 | – | – | –
21 | Oc1ccc(-c2cc(-c3ccc(OCCN4CCCCC4)cc3)c(-c3ccc(O)cc3)[se]2)cc1 | < 0.1 | 779 | 7040 | > 10 | 33.8 | 1830 | 5390 | 4.59 | – | – | –
22 | Oc1ccc(-c2c[se]cc2-c2ccc(O)c(F)c2)cc1F | 1.56 | – | – | – | – | – | – | 0.58 | – | – | –
23 | Cc1cc(O)ccc1-c1cc(-c2ccc(OCCN3CCCC3)cc2)c(-c2ccc(O)cc2C)[se]1 | 3.4 | 13 | 7050 | 4.06 | 170 | – | 16 | 13.8 | – | – | –
24 | Oc1ccc(-c2cc(-c3ccc(OCCN4CCCC4)cc3)c(-c3ccc(O)cc3)[se]2)cc1 | 16.7 | 974 | 4950 | 0.18 | 49.2 | – | 475 | 3.14 | – | – | inactive
25 | Cc1cc(O)ccc1-c1c[se]cc1-c1ccc(OCCN2CCCCC2)cc1C | 10.2 | 237 | 15800 | 0.05 | 43.4 | 158 | 1340 | 0.56 | – | – | –
26 | Oc1ccc(-c2c[se]cc2-c2ccc(OCCN3CCCCC3)cc2Cl)c(Cl)c1 | 18.4 | 413 | 14100 | 0.29 | 37.7 | – | 331 | 5.38 | – | – | –
27 | Cc1cc(O)ccc1-c1ccc(-c2ccc(O)cc2C)[se]1 | 11.1 | – | – | – | – | – | – | 5.6 | – | – | –

From ChEMBL document CHEMBL4261529, “Rational design and optimization of selenophenes with basic side chains as novel potent selective estrogen receptor modulators (SERMs) for breast cancer therapy” (Medchemcomm, 2017)
